The text below walks through data of ChEMBL document CHEMBL1127351, “Technetium-99m N,N'-bis(2-mercapto-2-methylpropyl)-2-aminobenzylamine: technetium-99m complexes of a novel bis(aminoethanethiol) ligand” (J Med Chem, 1994).

Data set [1] is filed under the species Rattus norvegicus. The data set is described as follows: Biodistribution of compound was tested in rat blood at 2 min. The following applies: in vivo. The data set is classed as ADME, organism-based. The method, boiled down: (§1)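 Male Sprague-Dawley rats (200–300 g) under ether anesthesia got an iv injection of 0.2 mL saline containing the 99mTc complex (2–5 μCi). At set times, blood was drawn by cardiac puncture and rats were killed by cardiectomy. Organs were excised, weighed and gamma-counted. % dose/organ was taken against diluted injected-dose standards. Values are the mean of three rats ± SEM.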

Data set [2] is filed under the species Rattus norvegicus. The data set is described as follows: Biodistribution of compound was tested in rat blood at 15 min. The following applies: in vivo, 0.25 h. The class given is ADME, organism-based. In short, it runs like this:
as §1

The species entered for data set [3] is Rattus norvegicus. The data set is described as follows: Biodistribution of compound was tested in rat blood at 60 min. The following applies: in vivo, 1 h. The class given is ADME, organism-based. The method, boiled down:
as §1

The species entered for data set [4] is Rattus norvegicus. In words: Biodistribution of compound was tested in rat kidney at 15 min. The following applies: in vivo, 0.25 h. The class given is ADME, organism-based. In short, it runs like this:
as §1

Data set [5] is filed under the species Rattus norvegicus. The data set is described as follows: Biodistribution of compound was tested in rat kidney at 2 min. The class given is ADME, organism-based. The following applies: in vivo. The method, boiled down:
as §1

The species entered for data set [6] is Rattus norvegicus. In words: Biodistribution of compound was tested in rat kidney at 60 min. The data set is classed as ADME, organism-based. The following applies: in vivo, 1 h. In short, it runs like this: as §1
The species named for data set [7] is Rattus norvegicus. In words: Biodistribution of compound was tested in rat liver at 15 min. The class given is ADME, organism-based. The following applies: in vivo, 0.25 h. In short, it runs like this:
as §1

For data set [8], the species on record is Rattus norvegicus. The data set is described as follows: Biodistribution of compound was tested in rat liver at 2 min. The class given is ADME, organism-based. The following applies: in vivo. The method, boiled down: as §1
For data set [9], the species on record is Rattus norvegicus. In words: Biodistribution of compound was tested in rat liver at 60 min. The following applies: in vivo, 1 h. The data set is classed as ADME, organism-based. The method, boiled down: as §1
The species entered for data set [10] is Rattus norvegicus. In words: Biodistribution of compound was tested in rat lung at 15 min. The data set is classed as ADME, organism-based. The following applies: in vivo, 0.25 h. In short, it runs like this:
as §1

The species named for data set [11] is Rattus norvegicus. The data set is described as follows: Biodistribution of compound was tested in rat lung at 2 min. The following applies: in vivo. The class given is ADME, organism-based. In short, it runs like this: as §1
The species named for data set [12] is Rattus norvegicus. In words: Biodistribution of compound was tested in rat lung at 60 min. The class given is ADME, organism-based. The following applies: in vivo, 1 h. The method, boiled down:
as §1

The species named for data set [13] is Rattus norvegicus. The data set is described as follows: Biodistribution of compound was tested in rat muscle at 15 min. The data set is classed as ADME, organism-based, Muscle tissue. The following applies: in vivo, 0.25 h. In short, it runs like this: as §1
The species named for data set [14] is Rattus norvegicus. The data set is described as follows: Biodistribution of compound was tested in rat muscle at 2 min. The data set is classed as ADME, organism-based, Muscle tissue. The following applies: in vivo. The method, boiled down:
as §1

For data set [15], the species on record is Rattus norvegicus. In words: Biodistribution of compound was tested in rat muscle at 60 min. The data set is classed as ADME, organism-based, Muscle tissue. The following applies: in vivo, 1 h. The method, boiled down: as §1
The species named for data set [16] is Rattus norvegicus. In words: Biodistribution of compound was tested in rat skin at 15 min. The class given is ADME, organism-based, Zone of skin. The following applies: in vivo, 0.25 h. In short, it runs like this: as §1
The species entered for data set [17] is Rattus norvegicus. In words: Biodistribution of compound was tested in rat skin at 2 min. The class given is ADME, organism-based, Zone of skin. The following applies: in vivo. In short, it runs like this: as §1
The species named for data set [18] is Rattus norvegicus. In words: Biodistribution of compound was tested in rat skin at 60 min. The data set is classed as ADME, organism-based, Zone of skin. The following applies: in vivo, 1 h. In short, it runs like this: as §1
Data set [19] is filed under the species Rattus norvegicus. The data set is described as follows: Biodistribution of compound was tested in rat spleen at 2 min. The data set is classed as ADME, organism-based. The following applies: in vivo. The method, boiled down: as §1
The species named for data set [20] is Rattus norvegicus. In words: Biodistribution of compound was tested in rat brain at 15 min. The following applies: in vivo, 0.25 h. The class given is ADME, organism-based. In short, it runs like this:
as §1

The species named for data set [21] is Rattus norvegicus. In words: Biodistribution of compound was tested in rat brain at 2 min. The class given is ADME, organism-based. The following applies: in vivo. In short, it runs like this:
as §1

The species named for data set [22] is Rattus norvegicus. The data set is described as follows: Biodistribution of compound was tested in rat brain at 60 min. The class given is ADME, organism-based. The following applies: in vivo, 1 h. The method, boiled down: as §1
Data set [23] is filed under the species Rattus norvegicus. The data set is described as follows: Biodistribution of compound was tested in rat heart at 15 min. The following applies: in vivo, 0.25 h. The data set is classed as ADME, organism-based. The method, boiled down:
as §1

The species named for data set [24] is Rattus norvegicus. In words: Biodistribution of compound was tested in rat heart at 2 min. The class given is ADME, organism-based. The following applies: in vivo. The method, boiled down: as §1
For data set [25], the species on record is Rattus norvegicus. The data set is described as follows: Biodistribution of compound was tested in rat spleen at 60 min. The class given is ADME, organism-based. The following applies: in vivo, 1 h. In short, it runs like this:
as §1

The species entered for data set [26] is Rattus norvegicus. In words: Biodistribution of compound was tested in rat heart at 60 min. The class given is ADME, organism-based. The following applies: in vivo, 1 h. The method, boiled down: as §1
For data set [27], the species on record is Rattus norvegicus. In words: Biodistribution of compound was tested in rat spleen at 15 min. The data set is classed as ADME, organism-based. The following applies: in vivo, 0.25 h. In short, it runs like this:
as §1

Data set [28] is filed under the species Rattus norvegicus. The data set is described as follows: Biodistribution of compound was tested in rat blood at 30 min. The data set is classed as ADME, organism-based. The following applies: in vivo, 0.5 h. The method, boiled down:
as §1

Data set [29] is filed under the species Rattus norvegicus. In words: Biodistribution of compound was tested in rat kidney at 30 min. The data set is classed as ADME, organism-based. The following applies: in vivo, 0.5 h. In short, it runs like this:
as §1

Data set [30] is filed under the species Rattus norvegicus. In words: Biodistribution of compound was tested in rat lung at 30 min. The data set is classed as ADME, organism-based. The following applies: in vivo, 0.5 h. The method, boiled down:
as §1

For data set [31], the species on record is Rattus norvegicus. The data set is described as follows: Biodistribution of compound was tested in rat muscle at 30 min. The data set is classed as ADME, organism-based, Muscle tissue. The following applies: in vivo, 0.5 h. In short, it runs like this:
as §1

Data set [32] is filed under the species Rattus norvegicus. The data set is described as follows: Biodistribution of compound was tested in rat skin at 30 min. The class given is ADME, organism-based, Zone of skin. The following applies: in vivo, 0.5 h. The method, boiled down: as §1
For data set [33], the species on record is Rattus norvegicus. In words: Biodistribution of compound was tested in rat spleen at 30 min. The data set is classed as ADME, organism-based. The following applies: in vivo, 0.5 h. In short, it runs like this:
as §1

The species named for data set [34] is Rattus norvegicus. In words: Biodistribution of compound was tested in rat heart at 30 min. The data set is classed as ADME, organism-based. The following applies: in vivo, 0.5 h. The method, boiled down:
as §1

The species entered for data set [35] is Rattus norvegicus. In words: Biodistribution of compound was tested in rat brain at 30 min. The class given is ADME, organism-based. The following applies: in vivo, 0.5 h. The method, boiled down:
as §1

The species entered for data set [36] is Rattus norvegicus. In words: Biodistribution of compound was tested in rat liver at 30 min. The class given is ADME, organism-based. The following applies: in vivo, 0.5 h. In short, it runs like this: as §1

On to technicium complex, for which the Dose/organ in the data set filed under Rattus norvegicus [1] was determined as 4.37%; in the data set listed under Rattus norvegicus [2] it was 2%; in the data set listed under Rattus norvegicus [3], 1.27%; in the data set listed under Rattus norvegicus [4] it was 1.54%; in the data set filed under Rattus norvegicus [5], 3.58%; in the data set listed under Rattus norvegicus [6], 0.93%. The Dose/organ in the data set listed under Rattus norvegicus [7] stood at 26.5%; in the data set filed under Rattus norvegicus [8], 23.58%; in the data set listed under Rattus norvegicus [9] it was 20.75%; in the data set listed under Rattus norvegicus [10] it was 0.91%; in the data set filed under Rattus norvegicus [11], 1.79%; in the data set listed under Rattus norvegicus [12], 0.5%. Besides, the Dose/organ in the data set listed under Rattus norvegicus [13] was found to be 16.5%; in the data set listed under Rattus norvegicus [14], 20.77%; in the data set filed under Rattus norvegicus [15], 20.08%; in the data set filed under Rattus norvegicus [16] it was 10.45%; in the data set listed under Rattus norvegicus [17], 13.48%; in the data set listed under Rattus norvegicus [18], 16.5%. Further, the Dose/organ is 0.64% in the data set listed under Rattus norvegicus [19]; 0.72% in the data set filed under Rattus norvegicus [20]; 1.54% in the data set filed under Rattus norvegicus [21]; 0.21% in the data set filed under Rattus norvegicus [22]; 0.53% in the data set listed under Rattus norvegicus [23]; 1.28% in the data set listed under Rattus norvegicus [24]. In addition, the Dose/organ in the data set listed under Rattus norvegicus [25] amounted to 0.68%; in the data set filed under Rattus norvegicus [26], 0.28%; in the data set filed under Rattus norvegicus [27], 0.72%.
Regarding tecnicium complex, the Dose/organ in the data set listed under Rattus norvegicus [1] turned out to be 8.12%; in the data set listed under Rattus norvegicus [28], 3.22%; in the data set listed under Rattus norvegicus [5], 3.3%; in the data set listed under Rattus norvegicus [29], 1.33%; in the data set filed under Rattus norvegicus [8], 22.76%; in the data set listed under Rattus norvegicus [11] it was 4.47%. In addition, the Dose/organ in the data set listed under Rattus norvegicus [30] was 1.98%; in the data set listed under Rattus norvegicus [14], 10.24%; in the data set listed under Rattus norvegicus [31] it was 13.52%; in the data set filed under Rattus norvegicus [17], 3.94%; in the data set filed under Rattus norvegicus [32], 11.94%; in the data set filed under Rattus norvegicus [19] it was 0.68%. Besides, the Dose/organ in the data set filed under Rattus norvegicus [33] is listed as 0.3%; in the data set filed under Rattus norvegicus [34], 0.24%; in the data set listed under Rattus norvegicus [21], 1.07%; in the data set filed under Rattus norvegicus [35], 0.28%; in the data set listed under Rattus norvegicus [24], 1.15%; in the data set listed under Rattus norvegicus [36], 22.65%.
